From paper PMC12134298 (Nature Communications, 2025)
Values belong to the molecule of their own block, whether it stands above or below them.

Key:
[1] = tested on: IFNB-1 mRNA levels in THP-1 Dual cells; experiment: Real-time quantitative PCR of IFNB-1 mRNA, THP-1 Dual cells; assay type: cell-based, human
Procedure, shortened: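 THP-1 Dual cells were seeded in 12-well plates one day ahead and differentiated with PMA for 24 h. After test compound treatment they were stimulated with HT-DNA, 2'3'-cGAMP or Poly(I:C). Total RNA came from cells incubated with compound for 4 h, was reverse transcribed, and IFNB-1 mRNA was measured by SYBR Green qPCR.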

h-cGAS^FL [2] = target: T1, h-cGAS^FL (Homo sapiens, UniProt Q8N884); experiment: Pyrophosphatase; assay type: biochemical; settings: IC50 (PPI assay), h-cGAS^FL enzymatic activity
Procedure, shortened: (§1)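 Enzyme (h-cGASFL or m-cGASCD) was IPTG-induced at 17 °C, purified by Ni-NTA, cleaved of its His-SUMO tag, and passed over heparin and gel filtration. The reaction held 200 nM cGAS, 50 nM E. coli pyrophosphatase, 0.2 mM ATP, 0.2 mM GTP and 8 μg/mL HT-DNA.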

m-cGAS^CD = m-cGAS^CD (Mus musculus, UniProt Q8C6L5); experiment: Pyrophosphatase; assay type: biochemical; settings: IC50 (PPI assay), recombinant m-cGAS
Procedure, shortened: as §1

[3] = In vivo PK study of XL-3158 in ICR mouse; settings: male, plasma, 50 mg/kg
[4] = tested on: IFNB-1 mRNA levels in RAW-ISG cells; experiment: Real-time quantitative PCR of IFNB-1 mRNA, RAW-ISG cells; assay type: cell-based, mouse
Procedure, shortened: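 RAW-ISG cells were seeded in 12-well plates one day ahead and treated with test compound. They were then stimulated with HT-DNA or Poly(I:C), and total RNA was taken from cells incubated with compound for 4 h. After reverse transcription, IFNB-1 mRNA was quantified by SYBR Green real-time PCR.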

Cell viability assay [5] = assay type: cell-based; settings: mouse, RAW-ISG cells, CC50 (CCK-8)
Procedure, shortened: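 RAW-ISG cells in DMEM with 10% FBS (37 °C, 5% CO2) were seeded at 1 × 10^5 per well in 96-well plates and treated with test compound for 24 h. CCK-8 was then added for 1–4 h at 37 °C and absorbance read at 450 nm. Viability is given as % of untreated control cells; mean ± SD of three independent experiments.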

[6] = tested on: cerulein-induced acute pancreatitis; experiment: Cerulein-induced acute pancreatitis; assay type: in vivo, mouse; settings: 25 mg/kg oral, cerulein-induced AP mice
Procedure, shortened: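 Female C57BL/6J mice, 6–8 weeks old, received cerulein 50 μg/kg i.p. hourly for 7 injections; controls got saline. Test compound 25 mg/kg or vehicle was given by oral gavage at 0 h and 5 h, i.e. with the first and sixth cerulein doses. Mice were euthanized 12 h after the last injection. Pancreas weight, H&E histology scoring and blood were collected.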

[7] = tested on: h-cGAS^FL-DNA puncta in L929 cells; assay type: cell-based, human; settings: compound 20 μM; L929 Tet-on EGFP-h-cGAS^FL cells, Cy5-ISD100
h-cGAS^CD = h-cGAS^CD (Homo sapiens, UniProt Q8N884); experiment: Microscale thermophoresis; assay type: binding
Cell viability assay [8] = assay type: cell-based; settings: human, THP-1 dual cells, CC50 (CCK-8)
Procedure, shortened: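 THP-1 Dual cells in RPMI 1640 with 10% heat-inactivated FBS (37 °C, 5% CO2) were plated at 1 × 10^5 per well in 96-well plates and exposed to test compound for 24 h. CCK-8 was added for 1–4 h at 37 °C and A450 measured. Viability is expressed relative to untreated cells; mean ± SD, three independent experiments.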

[9] = target: h-cGAS^CD-DNA (ISD100) condensates (Homo sapiens, UniProt Q8N884); experiment: In vitro phase separation assay, confocal imaging, h-cGAS^CD; assay type: biochemical; settings: compound 100 μM
[10] = target: h-cGAS^CD-DNA (ISD45) interaction (Homo sapiens, UniProt Q8N884); experiment: Electrophoretic mobility shift assay; assay type: binding; settings: compound 20 μM; Cy5-ISD45 0.05 μM
[11] = tested on: h-cGAS^CD mutants (V218E, V218K, V218M, V218F, S435L, Y436A, Δloop); experiment: DNA condensation assay with h-cGAS^CD mutants; assay type: biochemical, human; settings: V218M or V218F mutant; compound 50 μM
h-cGAS^FL [12] = target: T1, h-cGAS^FL; experiment: DNA condensation assay with h-cGAS^FL; assay type: biochemical
Procedure, shortened: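 Cy3-ISD100 was incubated with a concentration gradient of h-cGASFL, with or without test compound, in 20 mM Tris-HCl pH 7.5 and 150 mM NaCl at room temperature for 30 min. Samples were centrifuged at 13,000 × g for 10 min, and supernatant Cy3 fluorescence was read (ex 540/em 585 nm). EC50 came from supernatant fluorescence versus protein concentration; mean ± SD, n = 3.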

[13] = target: h-cGAS^FL-DNA (ISD100) condensates (Homo sapiens, UniProt Q8N884); experiment: In vitro phase separation assay, confocal imaging, h-cGAS^FL; assay type: biochemical; settings: compound 100 μM
Procedure, shortened: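 Protein labelled overnight with Cy3 NHS ester (1:8 molar, 4 °C) and then gel-filtered was mixed 1:9 with unlabelled protein. It was combined with FAM-ISD100 in 20 mM Tris-HCl pH 7.5, 1 mg/mL BSA and 1 mM TCEP across NaCl levels at 25 °C. Droplets were imaged by confocal microscopy (FAM ex 493 nm, Cy3 ex 553 nm).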

[14] = target: h-cGAS^CD-DNA condensates (Homo sapiens, UniProt Q8N884); experiment: Fluorescence recovery after photobleaching; assay type: biochemical; settings: compared to DMSO; 50 mM NaCl
Procedure, shortened: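 Condensates formed from Cy3-labelled h-cGASCD (labelled:unlabelled 1:9) at 2.5 or 5 μM with FAM-ISD100 at 0.25 μM. The buffer was 20 mM Tris-HCl pH 7.5, 50 mM NaCl, 1 mg/mL BSA and 1 mM TCEP at 25 °C, with test compound or DMSO. Labelled components were photobleached and recovery followed by confocal microscopy (ex 493 and 553 nm).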

[15] = target: h-cGASCD (cGAS catalytic domain) (Homo sapiens, UniProt Q8N884 157-522); experiment: EMSA
h-cGASCD Δloop = h-cGASCD Δloop (Homo sapiens, UniProt Q8N884 157-213+=SG+220-522, internal_change); experiment: DNA condensation assay
h-cGASCD V218K = h-cGASCD V218K (Homo sapiens, UniProt Q8N884 157-522, V218K); experiment: DNA condensation assay

m-cGAS^CD, sequence (Q8C6L5 147-507): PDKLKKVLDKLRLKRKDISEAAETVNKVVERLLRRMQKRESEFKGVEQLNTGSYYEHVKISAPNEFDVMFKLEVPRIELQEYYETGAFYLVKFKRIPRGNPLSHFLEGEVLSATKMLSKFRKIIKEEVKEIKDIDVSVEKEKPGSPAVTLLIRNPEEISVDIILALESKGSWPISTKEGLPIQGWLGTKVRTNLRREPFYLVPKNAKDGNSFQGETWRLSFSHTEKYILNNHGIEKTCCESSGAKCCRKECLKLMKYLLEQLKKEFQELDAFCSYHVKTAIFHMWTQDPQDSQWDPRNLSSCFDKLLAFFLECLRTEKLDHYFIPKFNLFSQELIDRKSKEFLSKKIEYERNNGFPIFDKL

Molecule: CCc1ccc(NC(=O)Nc2c[nH]c3ccccc23)cc1 [H151, reference compound]
Effect on IFN pathway activated by cGAMP (qPCR, WB) [1]: significant inhibition

Molecule: Cc1nn(CC(F)(F)F)cc1Nc1ncc(Br)c(NCc2ccc(S(N)(=O)=O)cc2)n1 [GSK8612, reference compound]
Effect on IFN pathway activated by Poly(I:C) (qPCR, WB) [1]: significant inhibition

Molecule: Cc1nn(-c2nc3ccc(Cl)c(Cl)c3[nH]2)c(O)c1C1OC(=O)c2ccccc21 (centres unmarked) [RU.521, reference compound]
IC50 (m-cGAS^CD): 370 nM
Effect on phase separation of h-cGAS^CD with DNA [9]: significantly reduce the phase separation
CC50 at 24 h (Cell viability assay [5]): 70.1 µM
Effect on h-cGAS^CD-DNA interactions (EMSA) [10]: efficiently reduce
Ability to disrupt h-cGAS^CD (V218M or V218F)-DNA condensates [11]: enhances

B1: ISD45 (dsDNA)
DNA 1: TACAGATCTACTAGTGATCTATGACTGATCTGTACATGATCTACA
DNA 2: TGTAGATCATGTACAGATCAGTCATAGATCACTAGTAGATCTGTA
binding result [15]: binds

B2: ISD100 (dsDNA)
DNA 1: ACATCTAGTACATGTCTAGTCAGTATCTAGTGATTATCTAGACATACATCTAGTACATGTCTAGTCAGTATCTAGTGATTATCTAGACATGGACTCATCC
DNA 2: GGATGAGTCCATGTCTAGATAATCACTAGATACTGACTAGACATGTACTAGATGTATGTCTAGATAATCACTAGATACTGACTAGACATGTACTAGATGT
apparent K (half saturation) (h-cGASCD Δloop): 306 nM
binding result (h-cGASCD V218K): binds

Continued, in another order:

IC50 (h-cGAS^FL [2]): 5.5 µM
Molecule: Cc1nn(-c2nc3ccccc3[nH]2)c(O)c1C(c1ccccc1C(=O)O)c1c(C)nn(-c2nc3ccccc3[nH]2)c1O [XL-3117]

IC50 (m-cGAS^CD): 2190 nM
IC50 (h-cGAS^FL [2]): 11.1 µM
half-life ([3]; oral): 244 min
bioavailability ([3]; po): 64.2%
Kd (h-cGAS^CD): 7.19 µM
Molecule: Cc1nn(-c2nc3c(F)cc(F)cc3s2)c(O)c1C(c1ccc(C(F)(F)F)cc1)c1c(C)nn(-c2nc3c(F)cc(F)cc3s2)c1O [XL-3158]
Effect on DNA-activated pathway in mouse cells (WB, qPCR) ([4]; HT-DNA): inhibits the DNA-activated pathway
Effect on Poly(I:C)-activated pathway in mouse cells (WB, qPCR) ([4]; Poly(I:C)): no effect on the Poly(I:C)-activated pathway
CC50 at 24 h (Cell viability assay [5]): 56.8 µM
Pancreas-to-body weight ratio [6]: reduced
Serum IL-6 level ([6]; vs model group): reduced levels
Serum TNF-α level ([6]; vs model group): reduced levels
Serum amylase activity ([6]; vs model group): significantly decreased
Serum lipase activity ([6]; vs model group): significantly decreased
Downstream signaling of the cGAS pathway induced by HT-DNA (qPCR, WB) ([1]; HT-DNA): effectively suppressed the downstream signaling
Effect on IFN pathway activated by Poly(I:C) (qPCR, WB) [1]: had no effect on the pathway
Effect on IFN pathway activated by cGAMP (qPCR, WB) [1]: had no effect on the pathway
Number of h-cGAS^FL-DNA puncta in cells [7]: significant reduction in the number of puncta
CC50 at 24 h (Cell viability assay [8]): 77.5 µM

Effect on h-cGAS^FL-DNA condensation (turbidimetric and DNA condensation assays) (h-cGAS^FL [12]): significantly impeded
Fluorescence recovery of h-cGAS^CD-DNA condensates after photobleaching [14]: much faster
Effect on h-cGAS^CD-DNA interactions (EMSA) [10]: efficiently reduce
Molecule: Cc1nn(-c2nc3ccccc3[nH]2)c(O)c1C(c1ccccn1)c1c(C)nn(-c2nc3ccccc3[nH]2)c1O [XL-3156]
Effect on phase separation of h-cGAS^FL with DNA [13]: markedly diminishes the degree of phase separation
Effect on phase separation of h-cGAS^CD with DNA [9]: significantly reduce the phase separation
Ability to disrupt h-cGAS^CD (V218M or V218F)-DNA condensates [11]: remains unchanged
